Drawing on ChEMBL document CHEMBL1153736, “Application of ring-closing metathesis macrocyclization to the development of Tsg101-binding antagonists” (Bioorg Med Chem Lett, 2010), this text covers Drug uptake and Kd for 17 compounds.

Numbered stars: 1 amine (or outer) side, 2 acyl side, 3 side chain; on linkers, the order of the positions; unused ones are H or OH. Bridge positions count the residues as written; N and C are the ends. Square brackets hold non-standard residues; d marks the D form. Peptide text beside a SMILES is read from it. * marks the point of attachment. Fluorescein(5-NHCS) = O=C1OC2(c3ccc(O)cc3Oc3cc(O)ccc32)c2cc(NC(=S)*)ccc21; Gly(N-but-3-enyl) = O=C(CN(CCC=[*:3])[*:1])[*:2]; X3 = O=C(CN(CCCCCCC=[*:3])[*:1])[*:2]; X5 = O=C(CN(CCCCCC=[*:3])[*:1])[*:2]; N(7-octenyl)Gly = C=CCCCCCCNCC(=O)O; X1 = O=C(CN(CCCC=[*:3])[*:1])[*:2]; X2 = O=C(CN(CC=[*:3])[*:1])[*:2]; Ava = NCCCCC(=O)O

The test system of one data set is HeLa. Description: Cellular uptake in human HeLa cells assessed as fluorescence intensity by FACS analysis relative to control. It is filed as ADME, cell-based. The conditions noted are these: in the assay text read “fluorescence microscopy” for “FACS analysis”. The method in brief:
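Uptake of FITC-tagged peptide-peptoid hybrids was measured by fluorescence microscopy. The value is the average fluorescence intensity of treated cells, quantified from at least 20 cells taken from 4–6 fields, each field holding about 5 cells.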
For the compound `C[C@@H]1NC(=O)[C@H]([C@@H](C)O)NC(=O)[C@@H]2CCCN2C(=O)[C@H](CCC(=O)O)NC(=O)CN(C(=O)CCCCNC(=S)Nc2ccc3c(c2)C2(OC3=O)c3ccc(O)cc3Oc3cc(O)ccc32)CC/C=C/CCCCCCN(CC(=O)N[C@@H](CCC(=O)O)C(N)=O)C(=O)[C@@H]2CCCN2C(=O)[C@@H]2CCCN2C1=O` ({Fluorescein(5-NHCS)-Ava}-[Gly(N-but-3-enyl)]EPTAPP[X3]E-NH2; staple (E) 1-8), the Drug uptake is 100%.
For the compound `C=CCN(CC(N)=O)C(=O)[C@H](CCC(=O)O)NC(=O)[C@@H]1CCCN1C(=O)[C@@H]1CCCN1C(=O)[C@H](C)NC(=O)[C@@H](NC(=O)[C@@H]1CCCN1C(=O)CN(CC=C)C(=O)[C@@H]1CCCN1C(=O)CCCCNC(=S)Nc1ccc2c(c1)C1(OC2=O)c2ccc(O)cc2Oc2cc(O)ccc21)[C@@H](C)O`, the Drug uptake is 98%.
The same measure, in the same setting: the figure for `C[C@@H]1NC(=O)[C@H]([C@@H](C)O)NC(=O)[C@@H]2CCCN2C(=O)CN(C(=O)[C@@H]2CCCN2C(=O)CCCCNC(=S)Nc2ccc3c(c2)C2(OC3=O)c3ccc(O)cc3Oc3cc(O)ccc32)CCCCCC/C=C\CCCCCCN(CC(N)=O)C(=O)[C@H](CCC(=O)O)NC(=O)[C@@H]2CCCN2C(=O)[C@@H]2CCCN2C1=O` is 199%; for `C=CCCCCCCN(CC(N)=O)C(=O)[C@H](CCC(=O)O)NC(=O)[C@@H]1CCCN1C(=O)[C@@H]1CCCN1C(=O)[C@H](C)NC(=O)[C@@H](NC(=O)[C@@H]1CCCN1C(=O)CN(CCCCCCC=C)C(=O)[C@@H]1CCCN1C(=O)CCCCNC(=S)Nc1ccc2c(c1)C1(OC2=O)c2ccc(O)cc2Oc2cc(O)ccc21)[C@@H](C)O` it is 42%; for `C[C@@H]1NC(=O)[C@H]([C@@H](C)O)NC(=O)[C@@H]2CCCN2C(=O)CN(C(=O)[C@@H]2CCCN2C(=O)CCCCNC(=S)Nc2ccc3c(c2)C2(OC3=O)c3ccc(O)cc3Oc3cc(O)ccc32)CC/C=C\CCCCCCN(CC(N)=O)C(=O)[C@H](CCC(=O)O)NC(=O)[C@@H]2CCCN2C(=O)[C@@H]2CCCN2C1=O` it is 77%.
Take `C[C@@H]1NC(=O)[C@H]([C@@H](C)O)NC(=O)[C@@H]2CCCN2C(=O)CN(C(=O)[C@@H]2CCCN2C(=O)CCCCNC(=S)Nc2ccc3c(c2)C2(OC3=O)c3ccc(O)cc3Oc3cc(O)ccc32)CCCCCC/C=C\CCCCCCN(CC(=O)N[C@@H](CCC(=O)O)C(N)=O)C(=O)[C@@H]2CCCN2C(=O)[C@@H]2CCCN2C1=O` ({Fluorescein(5-NHCS)-Ava}-P[X3]PTAPP[X3]E-NH2; staple (Z) 2-8): the Drug uptake was 200%.
As to `C=CCCCCCCN(CC(=O)N1CCC[C@H]1C(=O)N[C@H](C(=O)N[C@@H](C)C(=O)N1CCC[C@H]1C(=O)N1CCC[C@H]1C(=O)N(CCCCCCC=C)CC(=O)N[C@@H](CCC(=O)O)C(N)=O)[C@@H](C)O)C(=O)[C@@H]1CCCN1C(=O)CCCCNC(=S)Nc1ccc2c(c1)C1(OC2=O)c2ccc(O)cc2Oc2cc(O)ccc21` ({Fluorescein(5-NHCS)-Ava}-P[N(7-octenyl)Gly]PTAPP[N(7-octenyl)Gly]E-NH2), the Drug uptake is given as 45%.
Consider `C=CCN(CC(=O)N[C@@H](CCC(=O)O)C(=O)N1CCC[C@H]1C(=O)N[C@H](C(=O)N[C@@H](C)C(=O)N1CCC[C@H]1C(=O)N1CCC[C@H]1C(=O)N[C@@H](CCC(=O)O)C(=O)N(CC=C)CC(N)=O)[C@@H](C)O)C(=O)CCCCNC(=S)Nc1ccc2c(c1)C1(OC2=O)c2ccc(O)cc2Oc2cc(O)ccc21` (stereo in doubt; 1'-(1,1)), for which the Drug uptake is recorded as 74%.
As for `C[C@@H]1NC(=O)[C@H]([C@@H](C)O)NC(=O)[C@@H]2CCCN2C(=O)CN(C(=O)[C@@H]2CCCN2C(=O)CCCCNC(=S)Nc2ccc3c(c2)C2(OC3=O)c3ccc(O)cc3Oc3cc(O)ccc32)CC/C=C/CCCCCCN(CC(=O)N[C@@H](CCC(=O)O)C(N)=O)C(=O)[C@@H]2CCCN2C(=O)[C@@H]2CCCN2C1=O` ({Fluorescein(5-NHCS)-Ava}-P[Gly(N-but-3-enyl)]PTAPP[X3]E-NH2; staple (E) 2-8), the Drug uptake is listed as 76%.
On to `C=CCCCCCCN(CC(=O)N[C@@H](CCC(=O)O)C(=O)N1CCC[C@H]1C(=O)N[C@H](C(=O)N[C@@H](C)C(=O)N1CCC[C@H]1C(=O)N1CCC[C@H]1C(=O)N(CCCCCCC=C)CC(=O)N[C@@H](CCC(=O)O)C(N)=O)[C@@H](C)O)C(=O)CCCCNC(=S)Nc1ccc2c(c1)C1(OC2=O)c2ccc(O)cc2Oc2cc(O)ccc21` ({Fluorescein(5-NHCS)-Ava}-[N(7-octenyl)Gly]EPTAPP[N(7-octenyl)Gly]E-NH2), for which the Drug uptake turned out to be 40%.
Turning to `C=CCCCCCCN(CC(=O)N[C@@H](CCC(=O)O)C(=O)N1CCC[C@H]1C(=O)N[C@H](C(=O)N[C@@H](C)C(=O)N1CCC[C@H]1C(=O)N1CCC[C@H]1C(=O)N[C@@H](CCC(=O)O)C(=O)N(CCCCCCC=C)CC(N)=O)[C@@H](C)O)C(=O)CCCCNC(=S)Nc1ccc2c(c1)C1(OC2=O)c2ccc(O)cc2Oc2cc(O)ccc21`, the Drug uptake is reported as 35%.
As to `C[C@@H]1NC(=O)[C@H]([C@@H](C)O)NC(=O)[C@@H]2CCCN2C(=O)[C@H](CCC(=O)O)NC(=O)CN(C(=O)CCCCNC(=S)Nc2ccc3c(c2)C2(OC3=O)c3ccc(O)cc3Oc3cc(O)ccc32)CC/C=C\CCCCCCN(CC(N)=O)C(=O)[C@H](CCC(=O)O)NC(=O)[C@@H]2CCCN2C(=O)[C@@H]2CCCN2C1=O`, the Drug uptake is 100%.
On to H-PEPTAPPEE-OH, for which the Drug uptake came to 74%.
Take `C[C@@H]1NC(=O)[C@H]([C@@H](C)O)NC(=O)[C@@H]2CCCN2C(=O)[C@H](CCC(=O)O)NC(=O)CN(C(=O)CCCCNC(=S)Nc2ccc3c(c2)C2(OC3=O)c3ccc(O)cc3Oc3cc(O)ccc32)CCCCCC/C=C\CCCCCCN(CC(N)=O)C(=O)[C@H](CCC(=O)O)NC(=O)[C@@H]2CCCN2C(=O)[C@@H]2CCCN2C1=O`: the Drug uptake is listed as 328%.

For the next data set, the target named is T1, Tumor susceptibility gene 101 protein (Homo sapiens, UniProt Q99816).
T1 sequence (Q99816 whole entry): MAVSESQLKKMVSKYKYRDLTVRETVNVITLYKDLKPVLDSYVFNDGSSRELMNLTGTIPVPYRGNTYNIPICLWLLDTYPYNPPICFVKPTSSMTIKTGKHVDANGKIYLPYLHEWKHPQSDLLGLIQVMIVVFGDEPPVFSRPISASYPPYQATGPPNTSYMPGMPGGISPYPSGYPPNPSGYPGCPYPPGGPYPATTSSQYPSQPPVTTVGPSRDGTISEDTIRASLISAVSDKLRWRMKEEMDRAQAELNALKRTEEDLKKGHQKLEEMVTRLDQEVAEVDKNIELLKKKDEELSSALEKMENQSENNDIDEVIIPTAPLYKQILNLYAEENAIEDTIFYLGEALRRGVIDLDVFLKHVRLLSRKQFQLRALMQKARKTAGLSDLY
The data set is described as follows: Binding affinity to ubiquitin E2 variant domain of human Tsg101 by fluorescent anisotropy.
Conditions: not given
With `C[C@@H]1NC(=O)[C@H]([C@@H](C)O)NC(=O)[C@@H]2CCCN2C(=O)CN(C(=O)[C@@H]2CCCN2C(=O)CCCCNC(=S)Nc2ccc3c(c2)C2(OC3=O)c3ccc(O)cc3Oc3cc(O)ccc32)CCCC=CCN(CC(=O)N[C@@H](CCC(=O)O)C(N)=O)C(=O)[C@@H]2CCCN2C(=O)[C@@H]2CCCN2C1=O` ({Fluorescein(5-NHCS)-Ava}-P[X1]PTAPP[X2]E-NH2; staple 2-8), the equilibrium dissociation constant (Kd) is over 500 µM.
Same read-out and setting: the figure for `C[C@@H]1NC(=O)[C@H]([C@@H](C)O)NC(=O)[C@@H]2CCCN2C(=O)CN(C(=O)[C@@H]2CCCN2C(=O)CCCCNC(=S)Nc2ccc3c(c2)C2(OC3=O)c3ccc(O)cc3Oc3cc(O)ccc32)C/C=C\CN(CC(=O)N[C@@H](CCC(=O)O)C(N)=O)C(=O)[C@@H]2CCCN2C(=O)[C@@H]2CCCN2C1=O` ({Fluorescein(5-NHCS)-Ava}-P[X2]PTAPP[X2]E-NH2; staple (Z) 2-8) is 218 µM; for `C[C@@H]1NC(=O)[C@H]([C@@H](C)O)NC(=O)[C@@H]2CCCN2C(=O)[C@H](CCC(=O)O)NC(=O)CN(C(=O)CCCCNC(=S)Nc2ccc3c(c2)C2(OC3=O)c3ccc(O)cc3Oc3cc(O)ccc32)CCCCC/C=C/CN(CC(=O)N[C@@H](CCC(=O)O)C(N)=O)C(=O)[C@@H]2CCCN2C(=O)[C@@H]2CCCN2C1=O` ({Fluorescein(5-NHCS)-Ava}-[X5]EPTAPP[X2]E-NH2; staple (E) 1-8) it is over 500 µM.

What is called Kd is the constant that tells how readily two partners part at equilibrium.
